TNAP inh hiacc: blocks human TNAP under high phosphate acceptor concentration; P05186; purified TNAP, CDP-star luminescence, 1 M DEA; inhibition, % at 20 µM; hit rate 0.03% among 200,000; AID 1135;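 active = over 50% inhibition of tissue-nonspecific alkaline phosphatase at 20 µM in the single-dose screen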;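 note: plate controls were DMSO wells for no effect and EDTA-quenched wells as full inhibition for full effect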
Target sequence (P05186 whole entry, looked up): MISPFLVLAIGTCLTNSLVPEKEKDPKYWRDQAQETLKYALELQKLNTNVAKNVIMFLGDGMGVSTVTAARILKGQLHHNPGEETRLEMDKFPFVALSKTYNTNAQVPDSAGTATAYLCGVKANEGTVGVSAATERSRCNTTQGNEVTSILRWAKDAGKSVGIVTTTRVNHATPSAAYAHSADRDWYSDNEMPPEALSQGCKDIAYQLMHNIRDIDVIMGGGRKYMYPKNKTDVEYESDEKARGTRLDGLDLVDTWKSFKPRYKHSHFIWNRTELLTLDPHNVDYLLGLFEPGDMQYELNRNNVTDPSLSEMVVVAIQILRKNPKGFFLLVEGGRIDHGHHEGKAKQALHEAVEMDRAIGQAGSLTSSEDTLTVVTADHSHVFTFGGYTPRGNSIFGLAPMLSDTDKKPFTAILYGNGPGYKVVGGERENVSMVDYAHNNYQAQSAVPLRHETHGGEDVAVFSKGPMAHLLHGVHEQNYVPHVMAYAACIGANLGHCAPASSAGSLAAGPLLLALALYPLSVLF
TNAP inh no acc: inhibitors of human TNAP without phosphate acceptor. P05186. inhibition, % at 20 µM. hit rate 0.26% among 200,000. purified TNAP, CDP-star luminescence, 30 min;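 active = tissue-nonspecific alkaline phosphatase inhibition above about 50% at 20 µM in the single-dose screen, limit read from the data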;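 note: 0% = DMSO negative control and 100% = EDTA positive control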
HCT116 bCat-KO: beta-catenin-lacking colon tumor cell growth suppression | HCT116 beta-catenin knockout viability, CellTiter-Glo, 60 h; hits give low values | viability, % at 10 µM | hit rate 1.5% among 140,000 | AID 818;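 active = viability at or under a set limit, the compound median less 4 SD, cut at about 6% in these data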;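 note: 0% = Hyamine 1622 control at 20 µM and 100% = untreated cell control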
L major viab: inhibitors of Leishmania major promastigote growth | Leishmania major promastigotes, resazurin fluorescence viability | inhibition, % at 10 µM | hit rate 9% among 200,000; in the data active = inhibition above about 50%;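 note: promastigotes grown with compound for 44 hours at 28 °C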
TNAP act hi DEA: increases human TNAP activity under high phosphate acceptor concentration; purified TNAP, CDP-star luminescence, 1 M DEA, 30 min; hits give high values; 0 = EDTA background, 1 = DMSO-only activity; AID 1136; activation factor at 20 µM; P05186; 200,000 tested, under 10 active;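 active = activation factor at least 2 at 20 µM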
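system = human TNAP | amount = enzyme diluted 1/800 final | reagent = 100 µM CDP-star substrate | signal = luminescent substrate turnover signal | dosing = one dose, 20 µM | benchmarks = EDTA negative control, DMSO positive control | measure = activation factor | timing = 30 min reaction, room temperature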
PTEN del growth: suppresses growth of cells with PTEN deletion. HCT116 PTEN-null viability, CellTiter-Glo, 60 h; hits give low values. hit rate 1.2% among 140,000. AID 827. viability, % at 10 µM;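 active = viability at or below a set limit, 4 SD under the median of all tested compounds, cut at about 3.7% in these data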;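 note: PTEN knockout HCT116 line with beta catenin targeted HCT116 as companion control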
* hit, by the source's call. Only some compounds are listed: those with a hit (about 9.6% of all), similar ones and a draw of the others.

`COC(=O)c1cc(-c2ccccc2)n[nH]1` gave TNAP inh hiacc 2, TNAP inh no acc 92*, HCT116 bCat-KO 84, L major viab 0, TNAP act hi DEA 1 and PTEN del growth 98.
Screening CCCc1cc2c(=O)c(-c3ccc4c(c3)OCCO4)c(C)oc2cc1OS(C)(=O)=O returned TNAP inh hiacc 1, TNAP inh no acc 0, HCT116 bCat-KO 80, L major viab 99*, TNAP act hi DEA 1 and PTEN del growth 76.
Screening O=C(/C=C/c1ccccc1)NC(NC(=S)Nc1ccc(Cl)cc1Cl)C(Cl)(Cl)Cl (stereo unspecified) returned TNAP inh hiacc -2, TNAP inh no acc -7, HCT116 bCat-KO 40, L major viab 59*, TNAP act hi DEA 1 and PTEN del growth 26.
`CC1(C)CC(N=Cc2c(O)n(Cc3ccc4c(c3)OCO4)c(=O)c3ccccc23)CC(C)(C)N1` gave TNAP inh hiacc 6, TNAP inh no acc -2, L major viab 101* and TNAP act hi DEA 0.9.
Screening CCNS(=O)(=O)c1ccc2nc(NC(=O)/C=C/c3cc(OC)c(OC)c(OC)c3)sc2c1 returned TNAP inh hiacc 1, TNAP inh no acc -14, HCT116 bCat-KO 88, L major viab 52*, TNAP act hi DEA 1 and PTEN del growth 88.
`COCC(=O)Nc1ccccc1-c1ccccc1` gave TNAP inh hiacc -4, TNAP inh no acc -11, L major viab -3 and TNAP act hi DEA 1.
`COc1ccc(-c2nn(-c3ccccc3)cc2/C=N/Nc2ccc3ccccc3n2)cc1OC` gave TNAP inh hiacc -6, TNAP inh no acc -9, HCT116 bCat-KO 62, L major viab 51*, TNAP act hi DEA 1.1 and PTEN del growth 55.
Screening Cc1onc(-c2ccccc2Cl)c1C(=O)Nc1ncn[nH]1 returned TNAP inh hiacc 0, TNAP inh no acc 1, HCT116 bCat-KO 101, L major viab 0, TNAP act hi DEA 1 and PTEN del growth 99.
CC(C)(C)c1ccc(Cn2c(=N)n(CC(O)c3ccco3)c3ccccc32)cc1 (stereo unspecified) was read as TNAP inh hiacc -6, TNAP inh no acc -28, L major viab 100* and TNAP act hi DEA 1.1.
For CC(C)=NOc1cc(NC(=O)CCl)cc([N+](=O)[O-])c1 the results were TNAP inh hiacc 3, TNAP inh no acc -2, HCT116 bCat-KO 3.3*, L major viab 99*, TNAP act hi DEA 1 and PTEN del growth 3.0*.
For CCC(=O)N1CCc2cc(Br)cc(S(=O)(=O)NCCN3CCCCC3C)c21 (stereo unspecified) the results were TNAP inh hiacc -7, TNAP inh no acc -11, HCT116 bCat-KO 58, L major viab 92*, TNAP act hi DEA 1.1 and PTEN del growth 72.
C=CCOc1c(OC)cc(/C=N/Nc2cccc(C(=O)O)c2)c(Br)c1Br was read as TNAP inh hiacc -6, TNAP inh no acc -4, HCT116 bCat-KO 18, L major viab -7, TNAP act hi DEA 1.1 and PTEN del growth 10.
`CCCS(=O)(=O)N1CCN(Cc2ccc3c(c2)c2ccccc2n3CC)CC1` gave TNAP inh hiacc 3, TNAP inh no acc -8, HCT116 bCat-KO 73, L major viab 71*, TNAP act hi DEA 1 and PTEN del growth 75.
`COc1ccc(C(=O)Cc2ccccc2)cc1OC` gave TNAP inh hiacc -2, TNAP inh no acc -8, HCT116 bCat-KO 100, L major viab -6, TNAP act hi DEA 1 and PTEN del growth 91.
For O=S1(=O)C=C(SCc2ccc(F)cc2)Nc2ccccc21 the results were TNAP inh hiacc -4, TNAP inh no acc -12, L major viab 8 and TNAP act hi DEA 1.
`c1ccc(N2CCN(c3ccccc3)C2c2cccnc2)cc1` gave TNAP inh hiacc -2, TNAP inh no acc -9, HCT116 bCat-KO 88, L major viab 92*, TNAP act hi DEA 1 and PTEN del growth 87.
CCN(CC)C(=O)COC(=O)c1ccc(C)c(NC(=O)c2ccco2)c1 was read as TNAP inh hiacc 2, TNAP inh no acc 1, L major viab 4 and TNAP act hi DEA 1.
Screening CCSc1nnc(NC(=O)CSc2nnc(-c3c[nH]c4ccccc34)n2C)s1 returned TNAP inh hiacc 1, TNAP inh no acc 0, HCT116 bCat-KO 93, L major viab -10, TNAP act hi DEA 1 and PTEN del growth 100.
CC(C)(C)NC(=S)NCc1ccc2c(c1)OCO2 was read as TNAP inh hiacc -3, TNAP inh no acc 4, HCT116 bCat-KO 102, L major viab 56*, TNAP act hi DEA 1 and PTEN del growth 94.
`Cc1ccc(O)c(C(=O)/C=C/c2ccc3c(c2)OCCO3)c1` gave TNAP inh hiacc -1, TNAP inh no acc -5, L major viab 18 and TNAP act hi DEA 1.
CCCCCCOc1ccc(N2C(=O)CC(N3CCN(CCN=CC4C(=O)CC(C)(C)CC4=O)CC3)C2=O)cc1 (stereo unspecified) was read as TNAP inh hiacc 0, TNAP inh no acc -10, L major viab 1 and TNAP act hi DEA 1.
`Cc1ccc(O)c(NC(=O)c2cc3nc4c(c(C(F)(F)F)n3n2)CCc2ccccc2-4)c1` gave TNAP inh hiacc -7, TNAP inh no acc -12, HCT116 bCat-KO 66, L major viab -4, TNAP act hi DEA 1.1 and PTEN del growth 71.
Screening Cc1ccccc1OS(=O)(=O)c1cn(C)c(=O)n(C)c1=O returned TNAP inh hiacc -5, TNAP inh no acc -15, L major viab -4 and TNAP act hi DEA 1.
`CCCCCCCCNC(=O)/C(C#N)=C/c1ccccc1[N+](=O)[O-]` gave TNAP inh hiacc -2, TNAP inh no acc -3, HCT116 bCat-KO 71, L major viab 58*, TNAP act hi DEA 1 and PTEN del growth 55.
For C=CC[N+](C)(C)CCN1C(=O)C2C(c3ccccc3)C=CC(c3ccccc3)C2C1=O (stereo unspecified) the results were TNAP inh hiacc -3, TNAP inh no acc -14, L major viab 9 and TNAP act hi DEA 1.
For CCN(CC)CCCNC(=O)c1cc2nc3c(c(C(F)(F)F)n2n1)CCc1ccccc1-3 the results were TNAP inh hiacc -2, TNAP inh no acc 7, L major viab 96* and TNAP act hi DEA 1.
NC(=O)C1CCN(CCC(=O)Nc2ccc3c(c2)CCC3)CC1 was read as TNAP inh hiacc -1, TNAP inh no acc -10, HCT116 bCat-KO 99, L major viab 80*, TNAP act hi DEA 1 and PTEN del growth 93.
For CCCS(=O)c1nc(C)cc(C)c1S(C)(=O)=O (stereo unspecified) the results were TNAP inh hiacc -3, TNAP inh no acc -10, L major viab -9 and TNAP act hi DEA 1.
`CSc1ccc(C(=S)N2CCN(C)CC2)cc1` gave TNAP inh hiacc 2, TNAP inh no acc -8, HCT116 bCat-KO 100, L major viab 94*, TNAP act hi DEA 1 and PTEN del growth 98.
COC(=O)CNc1c(-c2ccccn2)nc2ccc(Br)cn12 was read as TNAP inh hiacc -8, TNAP inh no acc -23, HCT116 bCat-KO 87, L major viab -1, TNAP act hi DEA 1.1 and PTEN del growth 102.

Screening data: PubChem BioAssay, several laboratories
